In all, about 2,400 compounds went through this assay and about 1,200 (50%) were called active.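 The calls were made as follows: active = activation above the run cutoff, the mean activation over all tested wells plus 3 SD (cut at about 12% in these data); inactive = the rest.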 So high a share suggests a set chosen from earlier hits. These entries were drawn from the full list.
Assay: calcium rise in parental Ga16 cells – cell-based, fluorescence, CHO-Ga16 parental line, counter-screen for hTAAR1 agonist project (AID 651787)
Conditions: Fluo-8 calcium fluorescence, at 3 µM, stronger effect = higher value, normalized to maximal ATP response, DMSO zero
Method in brief: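 Test system: CHO-Gα16 parental cells without hTAAR1 / Quantity: 750 cells per well / Detection: Fluo-8 calcium dye fluorescence, excitation 470-495 nm, emission 515-575 nm / Benchmarks: DMSO (0%) and EC100 ATP (100%) / Schedule: 17-24 h seeding, dye 75 min 37 °C, 30 min RT / Read-out basis: percent activation from max/basal fluorescence ratio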
In the case of `CN(C)CCCN(C(=O)c1ccc(S(=O)(=O)N2CCCc3ccccc32)cc1)c1nc2ccc(F)cc2s1`, the activation is reported as 37.7% (active). In the case of `Oc1ccc2ccc3cccc[n+]3c2c1`, the activation is reported as 126% (active). With `COc1ccc(NC(=O)C(=O)NCC(c2ccco2)N2CCc3ccccc3C2)cc1` (stereo not given) the activation was 0.06% (inactive). In the case of `CC(NC(=O)c1cc(-c2ccccc2)on1)c1ccccc1` (stereo not given), the activation is reported as 37.5% (active). For `C[C@H](NC(=O)c1ccccc1)C(=O)OCC(=O)c1c[nH]c2ccccc12`, the activation was 0% (inactive). For `CSc1nc(N)c(C#N)c(-c2ccccc2Cl)c1C#N`, the activation was 54.2% (active). For `O=C(NNC(=S)NC(=O)c1cn(-c2ccccc2)nc1-c1ccccc1)c1ccncc1`, the activation was 79.1% (active). With `c1ccc(Nc2nc(N3CCOCC3)c3ccccc3n2)cc1` the activation was 14.2% (active). In the case of `c1ccc(C2CNCc3c2ccc2ccccc32)cc1` (stereo not given), the activation is reported as 25.6% (active). With `COc1ccc(OC)c(C(c2nnnn2C(C)(C)C)N2CCc3ccccc3C2)c1` (stereo not given) the activation was -0.7% (inactive). With `Nc1cccc2c1C(=O)N(Cc1nnc(-c3ccccc3Br)o1)C2=O` the activation was 60.4% (active). In the case of `Nc1c(C(=O)c2cccs2)sc2nsc(SCCN3CCCCC3)c12`, the activation is reported as 72.3% (active). For `CCc1ccccc1S(=O)(=O)Cc1ccc(C(=O)NCCc2ccccc2)o1`, the activation was 5.88% (inactive). In the case of `CC(=O)Nc1ccccc1Sc1ccc2c3c(cccc13)C(=O)N(c1ccc(C)cc1)C2=O`, the activation is reported as 0.61% (inactive). In the case of `COc1cccc(N(CC(=O)N2CCc3ccccc3C2)S(C)(=O)=O)c1`, the activation is reported as 1.72% (inactive). With `CCCCCc1c(-c2ccc(OC)c(OC)c2)ncn1CCc1ccccc1OC` the activation was 17.4% (active). In the case of `O=C(c1noc2c1CCCC2)N1CCc2ccccc2C1`, the activation is reported as 3.31% (inactive). In the case of `CCCCC(=O)NNC(=S)NC(=O)C(c1ccccc1)c1ccccc1`, the activation is reported as 119% (active). With `CCCCCc1c(Cc2ccccc2)ncn1CCc1ccccc1OC` the activation was 17% (active). In the case of `O=C1CCCN2N=C(SCC(=O)Nc3ccc(Br)cc3)SC2=N1`, the activation is reported as 8.82% (inactive). For `Cc1cc(C)c2cc(C#N)c(N3CCNCC3)nc2c1`, the activation was -0.65% (inactive). With `O=C(NCCc1ccccc1)C(=O)NCC1OCCN1S(=O)(=O)c1cccs1` (stereo not given) the activation was 1.98% (inactive). With `O=C(NCCc1ccccc1)Oc1ccc(Cl)cc1` the activation was 1.7% (inactive). For `O=C(Nc1ccc(F)cc1)Nc1nnc([C@H]2C[C@H](O)[C@@H](CO)O2)s1`, the activation was 4.42% (inactive). For `CCCc1cc(C(=O)Nc2ccc(C(=O)OC)cc2)cs1`, the activation was 4.88% (inactive). In the case of `O=C1CCCC(O)=C1C=NCCc1ccccc1`, the activation is reported as 5.18% (inactive). In the case of `COc1cc(OC)c(-n2cc(-c3ccc(Cl)cc3)[nH]c2=O)cc1Cl`, the activation is reported as 74.4% (active). For `CN(C)CCCN(C(=O)c1ccc(S(=O)(=O)N2CCCCCC2)cc1)c1nc2ccc(Br)cc2s1`, the activation was 36.2% (active). With `COc1ccc(C(=O)NC(=S)NNC(=O)c2c(-c3ccccc3)noc2C)cc1` the activation was 68.8% (active). In the case of `OC(CNCCc1ccc(Cl)cc1Cl)COc1ccccc1` (stereo not given), the activation is reported as 17.8% (active). In the case of `Cc1ccn2c(=O)c(C(=O)NCCC3=CCCCC3)c(O)nc2c1`, the activation is reported as 4.2% (inactive). With `COc1ccc(C(N)c2csc(NC(=O)Nc3cccc(C(F)(F)F)c3)n2)cc1` (stereo not given) the activation was 22.4% (active). With `Cc1ccc(NC(=O)CCN2CCc3ccccc3C2)cc1` the activation was 10.8% (inactive). With `O=C(COC(=O)Cc1ccccc1F)NCCc1ccccc1` the activation was 0.47% (inactive). With `Cn1c(=O)c(=O)n(C)c2cc(S(=O)(=O)NCCc3ccccc3)ccc21` the activation was 0.95% (inactive). With `COc1ccc(C(=O)NC(=S)NNC(=O)CCc2ccccc2)cc1` the activation was 87.2% (active). For `O=Cc1c(NCCc2cccc(F)c2)c2ccccc2[nH]c1=O`, the activation was 2.77% (inactive). In the case of `CCc1c(-c2ccccc2OC)ncn1CCc1ccccc1OC`, the activation is reported as 5.18% (inactive). With `CCCCCCCCCCOC(=O)Cn1c(COc2ccc(C)cc2)[n+](C)c2ccccc21` the activation was 76.5% (active). With `CCC(c1nnnn1Cc1ccco1)N(CCc1ccccc1)Cc1cc2cccc(C)c2[nH]c1=O` (stereo not given) the activation was 8.41% (inactive). In the case of `CCCCOc1ccc(CSC(=N)N)cc1[N+](=O)[O-]`, the activation is reported as 22.3% (active). In the case of `O=C(O)C1C2C=CC(O2)C1C(=O)NCCc1cccc(Cl)c1` (stereo not given), the activation is reported as 2.07% (inactive). For `COc1ccc(C(=O)CN2C(=O)NC(C)(c3ccc(C)cc3)C2=O)cc1OC` (stereo not given), the activation was 20.1% (active). With `Cc1onc(-c2ccccc2)c1C(=O)NNC(=S)NC(=O)c1ccc(F)cc1` the activation was 105% (active). For `CC(Oc1ccc(Cl)cc1)C(=O)OCC(=O)Nc1ncc(Cl)cc1Cl` (stereo not given), the activation was 14.9% (active). For `CN(C)c1ccc(/C=C2\NC(=S)N(Cc3ccccc3)C2=O)cc1`, the activation was 67.4% (active). With `O=C1C=C(c2ccc(Cl)cc2)C(=O)N1Nc1ccccc1` the activation was 46% (active). In the case of `CCCCCC(=O)NC(=S)NNC(=O)c1ccc([N+](=O)[O-])cc1`, the activation is reported as 91.4% (active). With `Cc1ccccc1-c1nc(CS(=O)(=O)CC(=O)N2CCc3ccccc3C2)c(C)o1` the activation was 5.05% (inactive). In the case of `Cc1cc2nc3c(=O)[nH]c(=O)nc-3n(C[C@H](O)[C@H](O)[C@H](O)CO)c2cc1C`, the activation is reported as 138% (active). For `Cc1ccc(O)c(NC(=S)NC(=O)COc2ccc(Br)cc2)c1`, the activation was 101% (active). In the case of `Nc1cc(OC(=O)c2ccccc2Br)nn1S(=O)(=O)c1ccccc1`, the activation is reported as 39.3% (active). In the case of `COCCCn1c(Cc2csc(Nc3cccc(Cl)c3)n2)nnc1SCC(=O)OC1CCCCC1`, the activation is reported as 3.91% (inactive). For `CCCSc1nc2c(c(=O)n(C)c(=O)n2C)n1Cc1ccc(C)cc1`, the activation was 34.2% (active). With `O=C(O)C1CC=CCC1C(=O)NCCc1ccccc1` (stereo not given) the activation was 0.16% (inactive). For `COC(=O)c1[nH]c2cccc(C)c2c1NC(=O)CN1CCCc2ccccc21`, the activation was 11.5% (inactive). In the case of `COc1ccc(OC)c(NC(=S)N2CCc3ccccc3C2)c1`, the activation is reported as 0.03% (inactive). In the case of `Cc1c(CNCCc2ccccc2)c(C(=O)O)c(C)n1-c1ccccc1`, the activation is reported as 1.76% (inactive). With `O=C(Nc1ccccc1)Nc1nnc(COc2ccccc2F)s1` the activation was 8.56% (inactive). With `Cc1ccc(Sc2cc(N3CCOCC3)nc(-c3ccccc3)n2)cc1` the activation was 4.27% (inactive). For `O=C(NCCc1ccccc1)/C(=C\c1ccc([N+](=O)[O-])cc1)NC(=O)c1ccccc1`, the activation was 2.11% (inactive). With `CCC(c1nnnn1Cc1ccco1)N(CCc1ccccc1)Cc1cc2ccc(OC)cc2[nH]c1=O` (stereo not given) the activation was 4.24% (inactive). In the case of `NC(Cc1ccccc1)c1csc(Nc2cc(Oc3ccccc3)ncn2)n1` (stereo not given), the activation is reported as 39% (active). With `O=[N+]([O-])c1cc(S(=O)(=O)NCCc2ccccn2)ccc1Cl` the activation was 2.99% (inactive). For `CCCC1CCC(=NNC(=S)NCCc2ccccc2)CC1` (stereo not given), the activation was 14.1% (active). In the case of `CCOc1ccc(Br)cc1CSC(=N)N`, the activation is reported as 9.07% (inactive). For `C#CCOc1ccc(/C=C2/C(=O)NN(c3ccccc3)C2=O)cc1OC`, the activation was 45.9% (active). In the case of `NC(=O)C1=C[C@H](c2csc3ccccc23)C[C@H](OCc2ccc(CO)cc2)O1`, the activation is reported as 33.4% (active). With `N#Cc1ccc(OCCCN2CCC(C(O)(c3ccccc3)c3ccccc3)CC2)c(F)c1` the activation was 21.1% (active). For `COc1cccc(-c2cnc(OC(C)(C)C)nc2OC(C)(C)C)c1`, the activation was 14.5% (active). For `O=C(/C=C/[C@H]1O[C@@H](n2cnc3c(NC(=O)c4ccccc4)ncnc32)[C@H](O)[C@@H]1O)NCc1ccccc1`, the activation was 0.21% (inactive). With `COc1ccc2c(c1)OC(O)(C(F)(F)C(F)F)CC2=O` (stereo not given) the activation was 27.7% (active). With `CCCc1ccc(OCC(=O)NNC(=S)NC(=O)c2ccco2)cc1` the activation was 64.1% (active). With `c1ccc(CCN2CN=C(Nc3nc4ccccc4o3)NC2)cc1` the activation was 0.14% (inactive). In the case of `Cc1ccccc1NC(=S)NC(=O)Cc1ccc(Cl)cc1`, the activation is reported as 41.1% (active). In the case of `NC(c1ccccc1)c1csc(NC(=O)Nc2cccc(C(F)(F)F)c2)n1` (stereo not given), the activation is reported as 37% (active). For `COc1ccc(C(=O)NNC(=S)NC(=O)c2ccccc2)cc1`, the activation was 94.4% (active). With `COc1ccc(CC(N)c2csc(NC(=O)Cc3ccccc3)n2)cc1` (stereo not given) the activation was 15.8% (active). With `Nc1c(NCCc2ccccc2)c2ccccc2oc1=O` the activation was 6.54% (inactive). For `O=c1cnnc(Nc2ccccc2)[nH]1`, the activation was 4.92% (inactive). With `CC(=O)Oc1ccc(Cn2c(C)c(C(=O)NCc3ccc(C#N)cc3)sc2=O)cc1` the activation was 66.2% (active). In the case of `CC(Oc1ccc2ccccc2c1)C(=O)NNC(=S)NC(=O)c1ccco1` (stereo not given), the activation is reported as 75.1% (active). With `S=C(Nc1ccc(Br)cc1)NC1CCN(Cc2ccccc2)CC1` the activation was 22.9% (active). In the case of `Fc1ccc(NC(=S)N2CCc3[nH]c4ccccc4c3C2)cc1`, the activation is reported as 11.5% (active). With `O=C(N[C@H](C(=O)N1CCC[C@H]1C(=O)NCCc1ccccc1Cl)c1ccccc1)c1ccccc1` the activation was 1.78% (inactive). For `c1ccc(-c2csc(N3CCc4ccccc4C3)n2)cc1`, the activation was 0.58% (inactive). With `Nc1nonc1-n1nnc(C(=O)N/N=C/c2ccc(Cl)cc2)c1-c1ccc2c(c1)OCO2` the activation was 92.4% (active). For `Cc1cccc(NC(=O)C(C)N2C(=O)C3C4CC(C(Br)C4Br)C3C2=O)c1` (stereo not given), the activation was 25.2% (active). In the case of `CCCCc1c(-c2ccc(Br)cc2)ncn1CCc1ccccc1OC`, the activation is reported as 13.2% (active). In the case of `O=C(Nc1ccncc1)Nc1ccc(F)cc1`, the activation is reported as 4.69% (inactive). In the case of `O=C(CNC(=O)c1ccccc1F)OCC(=O)c1c[nH]c2ccccc12`, the activation is reported as 2.13% (inactive). For `COc1cc(OC)cc(C(=O)N[C@H](C(=O)OCC(=O)NC(C)c2ccccc2)C(C)C)c1` (stereo not given in full), the activation was 24.2% (active). With `Nc1nnn(CC(=O)N/N=C/c2ccccc2)n1` the activation was -0.59% (inactive). For `Cc1ccc(Cl)cc1N1CCN(C(=O)c2cccc3c(=O)c(C)c(-c4ccccc4)oc23)CC1`, the activation was 78.9% (active). In the case of `O=C(CCCN=C1NS(=O)(=O)c2ccccc21)OCC(=O)c1ccc(F)c(F)c1`, the activation is reported as 51.3% (active).
